Experimental data as given in PubChem BioAssay AID624268 (The Scripps Research Institute Molecular Screening Center, 2012).
The whole screen tested about 360,000 compounds, of which about 1,500 (0.42%) were called active. Shown is part of a subset that was picked to be rich in actives. Values without a mark were called inactive.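 How the source made its calls: active means inhibition above a per-plate cutoff of the control wells' mean inhibition plus 3 SD (cut at about 5.5% in these data); inactive means the rest.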

Test system: methionyl-tRNA synthetase (Trypanosoma brucei brucei)
Experiment: T. brucei MetRS inhibitors, primary screen, biochemical, luminescence (AID 624268);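 further: 0% = DMSO wells median and 100% = median of wells with control inhibitor compound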
Details: purified T. brucei MetRS, ATP depletion, Kinase-Glo luminescence; at 11.9 µM; active compounds read high
Method in brief: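 Test system – parasite MetRS enzyme · Reagent – substrates ATP, L-methionine and bulk Escherichia coli tRNA · Doses – 11.9 µM compound single dose, 0.9% DMSO · Times – 15 min enzyme-compound preincubation, 2 h reaction, 10 min detection, 25 °C · Signal – Kinase-Glo luminescence, ATP depletion format · Controls – DMSO-only wells as low control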

SMILES	inhibition
CCCCCn1nnnc1C1c2ccccc2C(=O)N1Cc1ccco1 (configuration not stated)	-0.27%
Cc1oc(CC(C)C)c(CN2CCCC2)c1C(=O)O	-0.29%
O=C(NCCOc1ccccc1F)Nc1ccc(Br)cc1	2.66%
O=C(O)c1cc2c(cc1NC(=O)c1c(F)cccc1Cl)OCCCO2	0.17%
N#CC(C(=O)c1ccc(S(=O)(=O)N2CCCCCC2)cc1)c1nc2ccccc2[nH]1 (configuration not stated)	-0.41%
S=c1[nH]nc(CSCc2ccc(Cl)cc2Cl)n1-c1ccccc1	6.2% (active)
Cc1cc(C)cc(NC(=O)CSc2ccccc2)c1	-0.78%
CC1(C(=O)NS(=O)(=O)c2cccc(OC(F)F)c2)CCN1C(=O)C1CC1 (configuration not stated)	-0.2%
Cc1ccc(OCCOCCOc2ccc(Br)cc2/C=N\NC(=O)c2ccncc2)cc1	0.03%
CCOc1ncccc1C(=O)N(C)CC(=O)Nc1ccc(F)cc1	-0.63%
Cc1cc(C(=O)OCC(=O)Nc2ccc(F)c(F)c2)c(C)o1	0.47%
O=C(/C=C(O)/C=C/c1ccc(O)cc1)/C=C/c1ccc(O)cc1	-0.28%
CCCCN1C[C@H](c2ccc(Br)cc2)[C@@H](CC(=O)Nc2ccc(Br)cc2)C1=O	38.6% (active)
O=C(Nc1ccc(S(=O)(=O)Nc2ncccn2)cc1)c1cncc(Br)c1	64.2% (active)
Cc1ccc(C(O)c2ncc(-c3ccccc3F)[nH]2)cc1F (configuration not stated)	-0.2%
O=S(=O)(NCc1cccnc1)c1ccc(Cl)nc1	-1.09%
CCC(=O)N1CCC(C)(C(=O)Nc2cc(OC)c(OC)c(OC)c2)C1 (configuration not stated)	0.06%
COc1ccc(CCNC(=O)COC(=O)C2CCCCC2)cc1	0.41%
CCCn1nc(C(=O)NNC(=O)CSCC(=O)Nc2cc(C)on2)c2ccccc2c1=O	-0.27%
COc1cccc(NC(=O)CN(C)C(=O)c2cc(C3CC3)nn2-c2ccccc2)c1	-0.11%
CCCn1c(=N)n(CC(=O)c2ccc(Cl)c(Cl)c2)c2ccccc21	1.04%
Cn1c(NN)nc2sc3c(c2c1=O)CCC3	-0.59%
O=C(CSCc1ccc([N+](=O)[O-])cc1)NCCSCc1ccccc1	-0.21%

SMILES	inhibition
CCSc1nsc(NC(=O)Nc2cccc(C(C)=O)c2)n1	-0.36%
O=C(NCc1ccccc1)c1cccc(NC(=O)C2CCCCC2)c1	-0.28%
COc1ccc(CCNC(=O)CCc2ccccc2O)cc1OC	-0.3%
CC(Oc1ccccc1F)C(=O)NN (configuration not stated)	-0.07%
C[C@H]1CN(c2ccc(Br)cc2)C(=O)[C@@H]1CC(=O)Nc1ccc(Br)cc1	-0.7%
COCCNC(=O)CN1C(=O)CSc2ncccc21	0.04%
Cc1ccc(CC2CC(=O)N(c3ccc4c(c3)OCCO4)C2=O)cc1 (configuration not stated)	-0.24%
Cc1nc(-c2ccc(Cl)cc2)sc1C1(C)CC(c2ccc(Br)cc2)=NO1 (configuration not stated)	0.57%
COc1ccc(OC)c(NC(=O)Cn2c(=O)oc3ccccc32)c1	-0.7%
CCCNC(=O)C1(C)CCN(C(=O)c2ccc(F)cc2Cl)C1 (configuration not stated)	-0.42%
O=C1CCCN1CCCNc1ncnc2c1[nH]c1ccccc12	37.3% (active)
O=C(O)c1ccc(NS(=O)(=O)c2ccc3c(c2)C(=O)c2cc(S(=O)(=O)Nc4ccc(C(=O)O)cc4)ccc2-3)cc1	5.69% (active)
Clc1ccc(-c2cc(C3CCNCC3)[nH]n2)c(Cl)c1	39.1% (active)
CCO[C@H]1OC(C(=O)Nc2ccccc2)=C[C@@H](C2CC2)[C@@H]1CCCO	-0.28%
O=C(NCC(O)c1nc2ccccc2[nH]1)c1ccc(Br)cc1 (configuration not stated)	21% (active)
O=C(Cc1ccc(S(=O)(=O)N2CCOCC2)s1)NCCC(c1ccccc1)c1ccccc1	-0.24%
CCn1c(CSCc2c(Cl)cccc2Cl)n[nH]c1=S	0.37%
COCc1nnc(NC(=O)CS(=O)(=O)Cc2ccccc2)s1	0.23%
Cc1cccc(C)c1-n1nnnc1C(CCc1ccccc1)N1CCN(C/C=C/c2ccccc2)CC1 (configuration not stated)	-1%
COC(=O)c1c(CCl)noc1C(=O)NC(C)C	-0.34%
Cc1ccc(NC(=O)C(C)c2cccc(C(=O)c3ccccc3)c2)cc1 (configuration not stated)	67.8% (active)
O=C(c1ccco1)N1CCN(CC(=O)N(C2CCCCC2)C2CCS(=O)(=O)C2)CC1 (configuration not stated)	-0.62%
Cc1ccc(S(=O)(=O)c2c[nH]c3ccc(C)cc3c2=O)cc1	8.92% (active)

SMILES	inhibition
c1ccc(CCc2ccccn2)cc1	-0.47%
Brc1ccc(-c2nn[nH]n2)cc1	0.2%
Nc1ccccc1Sc1cc(Cl)nnc1Cl	1.75%
COc1ccc(NC2CCCN(C(=O)c3ccncc3)C2)cc1 (configuration not stated)	-0.58%
CCCCN1CC(C)(C)[C@H](CC(=O)Nc2ccc(Br)cc2)C1=O	0.54%
OCCNc1nc2ccccc2n1-c1ncnc2sc3c(c12)CCC3	22.8% (active)
CNC[C@@H]1Oc2c(NS(C)(=O)=O)cccc2C(=O)N([C@@H](C)CO)C[C@H]1C	-0.2%
CCOC(=O)c1sc(NC(=O)CSc2nc(O)c(Cc3ccccc3)c(=O)[nH]2)nc1C	-1.03%
COc1ccc(C)cc1-n1nnnc1SCc1nc2ccccc2c(=O)[nH]1	0.31%
CC(C)OCCCNc1ncnc2c1[nH]c1ccc(F)cc12	85.6% (active)
O=C(Cn1c(-c2cscn2)nc2ccccc21)Nc1ccc(Cl)cc1	4.33%
Cc1cc(C(=O)NNC(=O)c2cccc(S(=O)(=O)N3CCOCC3)c2)c2ccccc2n1	-0.24%
CC(C)(C)n1cnnc1Sc1ccc([N+](=O)[O-])cn1	-0.07%
CCN1CCCC1CNc1ncnc2c1[nH]c1ccc(F)cc12 (configuration not stated)	30.4% (active)
O=C(Nc1ccc(N2CCOCC2)cc1)c1cccc2c(-c3ccc(F)c(F)c3)coc12	-0.14%
C=CCSc1nsc(NC(=O)Nc2cccc(C(C)=O)c2)n1	-1.33%
O=C(ON=C1CCN(S(=O)(=O)c2ccccc2)CC1)c1ccc(Cl)cc1	-0.24%
Cc1cc(C)cc(NC(=O)N(C)Cc2ccccc2)c1	6.26% (active)
CN(C(=O)CSc1nnc(-c2c[nH]c3ccccc23)o1)C1CCS(=O)(=O)C1 (configuration not stated)	8.69% (active)
NS(=O)(=O)c1ccc(CCNC(=O)Nc2ccc(Cl)cc2)cc1	26.5% (active)
O=C(Oc1cccc(N2C(=O)C3C4c5ccccc5C(c5ccccc54)C3C2=O)c1)c1ccco1 (configuration not stated)	0.29%
